Reference: PMC6500731 (Clinical cancer research : an official journal of the …, 2018)

What was measured:
[1] = test system: SNU-398; assay: Western blot in SNU-398 cells; type: cell-based; conditions: 16 hours
[2] = test system: SNU-398; assay: Viability assay in SNU-398 cells; type: cell-based
[3] = test system: primary chronic lymphocytic leukemia (CLL) cells; assay: OPP labeling in primary CLL patient cells; type: cell-based
[4] = target: T1, eIF4A1 (Homo sapiens, UniProt P60842); assay: Malachite green ATP hydrolysis assay, wildtype eIF4A1; type: biochemical
Procedure, shortened: (§1)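 Malachite green ATPase run at 37 °C for 1 h. eIF4A1 wild-type, K82R (500 nM) or K238E (500 nM) in 20 mM MES-NaOH pH 6.0, 100 mM potassium acetate, 2.5 mM MgCl2, 1% glycerol, 1 mM DTT. ATP gradient 0–2 mM. Aliquot mixed with 9.3 µM malachite green, 53 mM ammonium molybdate, 1 M HCl, 0.04% Tween 20. Mean ± SEM, n=3.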

[5] = test system: engrafted B16 murine melanoma cells; conditions: 10 mg/kg daily i.p. or p.o.; cited from earlier work
[6] = target: p97 (Homo sapiens, UniProt P55072); assay: Malachite green ATP hydrolysis counter-screen, p97; type: biochemical
[7] = test system: OCI-Ly3 xenograft; assay: OCI-Ly3 xenograft; type: in vivo
Procedure, shortened: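 Female SCID mice, 8–10 weeks old. 10 × 10^6 OCI-Ly3 cells, washed in ice-cold PBS and mixed 1:1 with matrigel, implanted s.c. in the flank. Tumors dissected at 500 mm3, dissociated, and 1 × 10^6 serially transplanted cells implanted s.c. At ≥50 mm3, mice pair-matched to vehicle or 40 mg/kg i.p. twice weekly. Weight and tumor volume monitored twice weekly; n=8; two-way ANOVA.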

[8] = target: DDX3 (Homo sapiens, UniProt O00571); assay: Malachite green ATP hydrolysis counter-screen, DDX3; type: biochemical
[9] = target: eIF4A1 helicase activity (Homo sapiens, UniProt P60842); assay: Fluorescence-based helicase assay; type: biochemical; conditions: cell-free, RNA unwinding de-quenching
[10] = target: T1, eIF4A1; assay: Isothermal titration calorimetry; type: binding
Procedure, shortened: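 eIF4A dialysed 12 h against 20 mM MES-KOH pH 6.0, 10 mM potassium acetate, 2.5 mM MgCl2, 1% glycerol, 1 mM DTT. Protein was matched to 2% DMSO, degassed and placed in the cell. 12–20 injections of 0.2 mM test compound in the same buffer, every 200 s over 3000 s. Peaks integrated to 75 s post-injection and fit to an independent binding model. Replicates run at 25 and 10 µM eIF4A.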

[11] = target: eIF4A1-K82R (Homo sapiens, UniProt P60842, K82R); assay: Malachite green ATP hydrolysis assay, eIF4A1-K82R mutant; type: biochemical
Procedure, shortened: as §1

[12] = test system: HEK-293 cells; assay: Dual-luciferase reporter assay; type: cell-based; conditions: eight-hour treatment
Procedure, shortened: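 HEK-293 cells (7 × 10^5) transfected with 400 ng of a dual-luciferase plasmid using Lipofectamine 3000. Treated 36 h after transfection for 8 h, then lysed with a dual-luciferase kit and read in triplicate. Luciferase units normalized to DMSO-treated cells; mean ± SEM, n=3.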

[13] = test system: Atf4−/− and WT MEFs; assay: Viability; type: cell-based, Murine; conditions: Mus musculus, 72 h, read-out: IC50, viability, Atf4−/− MEFs, 72 hour
[14] = test system: protein synthesis in DLBCL cells; assay: O-propargyl puromycin; type: cell-based; conditions: concentrations relative to LD50, 4, 16 or 24 hours
Procedure, shortened: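 DLBCL cells treated 4, 16 or 24 h with test compound, silvestrol or carboplatin, at concentrations scaled to each agent's LD50. Cells pulsed with O-propargyl puromycin, washed twice in PBS and click-labelled with Alexa-488 azide. Flow cytometry gave mean fluorescence on live-gated cells, normalised to DMSO. Mean ± SEM, n=3; unpaired two-tailed t-tests with Benjamini–Krieger–Yekutieli correction.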

[15] = test system: 97 oncogenic and related kinases; assay: Commercial kinome screen; type: binding
[16] = target: human chaperone HSP70 (Homo sapiens, UniProt P0DMV8); assay: Malachite green ATP hydrolysis counter-screen, HSP70; type: biochemical
[17] = test system: SU-DHL-6 flank tumors; assay: SU-DHL-6 xenograft; type: in vivo
Procedure, shortened: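 Female SCID mice, 8–10 weeks old. 2 × 10^6 SU-DHL-6 cells, washed in ice-cold PBS and mixed 1:1 with matrigel, injected s.c. into the right flank. At 60 mm3, mice pair-matched to vehicle (sterile water, 5.2% tween-80, 5.2% PEG-400) or 20 mg/kg test compound i.p. daily for 5 days. Weight and tumor volume measured twice weekly; mean ± SEM, n=8.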

[18] = test system: Harvard/Wellcome cancer cell line collection; assay: Growth inhibition screen, Harvard/Wellcome cell line collection; type: cell-based; conditions: 344/924 cell lines
[19] = test system: DLBCL cell lines; assay: Proliferation assay; type: cell-based; conditions: three DLBCL cell lines, single elatol treatment
Procedure, shortened: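 Three DLBCL lines seeded on day 0 and given a single dose of DMSO vehicle or test compound at indicated concentrations. Viable cells counted daily by trypan blue exclusion. Mean ± SEM, n=3.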

[20] = target: DDX17 (Homo sapiens, UniProt Q92841); assay: Malachite green ATP hydrolysis counter-screen, DDX17; type: biochemical
[21] = test system: OCI-Ly3; assay: Protein; type: cell-based; conditions: OCI-Ly3, Fig. S3D
[22] = Single-dose maximum tolerated dose study; type: in vivo; conditions: for tolerability, single dose: five female CD-1 mice
[23] = target: DDX39A (Homo sapiens, UniProt O00148); assay: Malachite green ATP hydrolysis counter-screen, DDX39A; type: biochemical
[24] = target: eIF4A1-K238E (Homo sapiens, UniProt P60842, K238E); assay: Malachite green ATP hydrolysis assay, eIF4A1-K238E mutant; type: biochemical
Procedure, shortened: as §1

T1 sequence (P60842 whole entry): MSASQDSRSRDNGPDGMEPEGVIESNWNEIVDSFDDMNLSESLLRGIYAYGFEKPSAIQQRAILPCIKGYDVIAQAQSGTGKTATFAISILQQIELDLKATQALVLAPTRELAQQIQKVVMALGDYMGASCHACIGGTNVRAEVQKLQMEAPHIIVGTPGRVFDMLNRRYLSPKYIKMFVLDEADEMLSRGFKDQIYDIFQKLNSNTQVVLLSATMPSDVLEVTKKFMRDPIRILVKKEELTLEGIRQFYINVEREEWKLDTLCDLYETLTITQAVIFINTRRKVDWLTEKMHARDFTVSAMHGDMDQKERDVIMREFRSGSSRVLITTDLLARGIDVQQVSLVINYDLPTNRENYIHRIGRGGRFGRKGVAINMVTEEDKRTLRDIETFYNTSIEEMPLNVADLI
eIF4A1-K238E, sequence (P60842 whole entry K238E): as the sequence (P60842 whole entry) above, with K238E counted along it
eIF4A1-K82R, sequence (P60842 whole entry K82R): as the sequence (P60842 whole entry) above, with K82R counted along it
eIF4A1 helicase activity, sequence (P60842 whole entry): as the sequence (P60842 whole entry) above
DDX3, sequence (O00571 whole entry, species assumed): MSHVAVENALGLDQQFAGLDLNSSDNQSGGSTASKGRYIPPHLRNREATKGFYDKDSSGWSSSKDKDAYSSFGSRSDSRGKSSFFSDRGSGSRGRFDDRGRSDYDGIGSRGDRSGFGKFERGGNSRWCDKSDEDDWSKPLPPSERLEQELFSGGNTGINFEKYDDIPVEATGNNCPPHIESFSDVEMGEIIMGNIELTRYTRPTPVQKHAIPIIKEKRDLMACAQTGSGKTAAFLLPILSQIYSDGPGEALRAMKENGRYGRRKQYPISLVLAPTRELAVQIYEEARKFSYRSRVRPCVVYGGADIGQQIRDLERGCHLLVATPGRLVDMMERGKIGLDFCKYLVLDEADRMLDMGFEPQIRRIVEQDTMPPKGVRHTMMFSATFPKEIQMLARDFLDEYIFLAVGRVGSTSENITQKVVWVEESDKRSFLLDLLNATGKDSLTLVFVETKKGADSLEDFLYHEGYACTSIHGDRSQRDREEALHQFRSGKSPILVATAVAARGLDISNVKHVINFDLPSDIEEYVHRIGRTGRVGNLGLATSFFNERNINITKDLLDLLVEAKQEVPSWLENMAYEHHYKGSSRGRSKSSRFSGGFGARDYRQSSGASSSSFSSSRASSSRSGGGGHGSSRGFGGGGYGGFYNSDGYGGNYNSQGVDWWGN
p97, sequence (P55072 whole entry): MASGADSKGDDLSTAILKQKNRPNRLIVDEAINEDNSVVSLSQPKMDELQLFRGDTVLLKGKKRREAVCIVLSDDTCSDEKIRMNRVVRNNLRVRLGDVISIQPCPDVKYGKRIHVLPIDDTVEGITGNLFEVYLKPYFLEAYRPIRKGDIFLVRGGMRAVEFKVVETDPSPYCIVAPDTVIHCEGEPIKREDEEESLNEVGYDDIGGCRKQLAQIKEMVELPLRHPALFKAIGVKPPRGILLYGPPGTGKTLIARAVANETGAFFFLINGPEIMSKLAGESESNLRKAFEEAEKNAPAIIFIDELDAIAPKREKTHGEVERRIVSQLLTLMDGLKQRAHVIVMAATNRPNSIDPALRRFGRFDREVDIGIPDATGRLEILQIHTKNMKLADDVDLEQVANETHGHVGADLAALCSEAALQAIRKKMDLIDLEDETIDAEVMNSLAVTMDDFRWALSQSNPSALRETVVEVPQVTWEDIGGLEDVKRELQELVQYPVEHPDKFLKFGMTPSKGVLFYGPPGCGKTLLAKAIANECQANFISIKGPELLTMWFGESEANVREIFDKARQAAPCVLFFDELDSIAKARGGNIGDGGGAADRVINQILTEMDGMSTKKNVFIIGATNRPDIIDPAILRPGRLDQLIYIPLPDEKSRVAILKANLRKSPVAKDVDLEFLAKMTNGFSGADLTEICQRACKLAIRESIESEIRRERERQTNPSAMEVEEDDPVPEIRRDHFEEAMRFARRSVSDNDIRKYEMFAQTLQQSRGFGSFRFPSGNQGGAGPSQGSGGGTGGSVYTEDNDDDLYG
DDX39A, sequence (O00148 whole entry, species assumed): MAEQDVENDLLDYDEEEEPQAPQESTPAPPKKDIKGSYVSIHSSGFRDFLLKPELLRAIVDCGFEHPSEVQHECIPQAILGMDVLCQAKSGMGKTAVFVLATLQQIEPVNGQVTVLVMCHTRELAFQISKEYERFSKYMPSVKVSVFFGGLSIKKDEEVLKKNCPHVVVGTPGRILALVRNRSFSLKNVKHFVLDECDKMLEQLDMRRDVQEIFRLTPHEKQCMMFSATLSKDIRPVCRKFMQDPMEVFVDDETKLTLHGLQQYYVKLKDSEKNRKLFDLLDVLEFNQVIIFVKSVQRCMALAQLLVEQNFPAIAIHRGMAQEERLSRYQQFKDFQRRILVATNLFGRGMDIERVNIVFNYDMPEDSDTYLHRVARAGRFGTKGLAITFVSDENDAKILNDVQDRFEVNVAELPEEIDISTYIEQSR
DDX17, sequence (Q92841 whole entry, species assumed): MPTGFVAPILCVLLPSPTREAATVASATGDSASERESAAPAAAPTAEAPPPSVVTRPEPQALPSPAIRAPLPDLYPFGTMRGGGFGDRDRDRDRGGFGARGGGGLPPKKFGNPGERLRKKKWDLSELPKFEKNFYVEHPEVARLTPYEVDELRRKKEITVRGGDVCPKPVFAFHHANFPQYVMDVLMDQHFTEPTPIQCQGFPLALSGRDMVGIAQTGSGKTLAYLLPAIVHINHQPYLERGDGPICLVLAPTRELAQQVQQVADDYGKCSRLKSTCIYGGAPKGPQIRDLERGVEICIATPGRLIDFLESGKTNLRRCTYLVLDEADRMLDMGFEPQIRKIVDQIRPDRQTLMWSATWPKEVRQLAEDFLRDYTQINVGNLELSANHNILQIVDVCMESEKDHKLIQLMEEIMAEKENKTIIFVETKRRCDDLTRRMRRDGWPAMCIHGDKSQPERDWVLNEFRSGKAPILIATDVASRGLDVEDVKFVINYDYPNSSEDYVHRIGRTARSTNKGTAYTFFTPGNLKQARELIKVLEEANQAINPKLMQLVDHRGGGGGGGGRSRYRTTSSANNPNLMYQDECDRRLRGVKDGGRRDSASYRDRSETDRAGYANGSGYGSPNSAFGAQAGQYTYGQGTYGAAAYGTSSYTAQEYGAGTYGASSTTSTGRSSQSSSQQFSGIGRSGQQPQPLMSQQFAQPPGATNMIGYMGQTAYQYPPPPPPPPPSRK
human chaperone HSP70, sequence (P0DMV8 whole entry): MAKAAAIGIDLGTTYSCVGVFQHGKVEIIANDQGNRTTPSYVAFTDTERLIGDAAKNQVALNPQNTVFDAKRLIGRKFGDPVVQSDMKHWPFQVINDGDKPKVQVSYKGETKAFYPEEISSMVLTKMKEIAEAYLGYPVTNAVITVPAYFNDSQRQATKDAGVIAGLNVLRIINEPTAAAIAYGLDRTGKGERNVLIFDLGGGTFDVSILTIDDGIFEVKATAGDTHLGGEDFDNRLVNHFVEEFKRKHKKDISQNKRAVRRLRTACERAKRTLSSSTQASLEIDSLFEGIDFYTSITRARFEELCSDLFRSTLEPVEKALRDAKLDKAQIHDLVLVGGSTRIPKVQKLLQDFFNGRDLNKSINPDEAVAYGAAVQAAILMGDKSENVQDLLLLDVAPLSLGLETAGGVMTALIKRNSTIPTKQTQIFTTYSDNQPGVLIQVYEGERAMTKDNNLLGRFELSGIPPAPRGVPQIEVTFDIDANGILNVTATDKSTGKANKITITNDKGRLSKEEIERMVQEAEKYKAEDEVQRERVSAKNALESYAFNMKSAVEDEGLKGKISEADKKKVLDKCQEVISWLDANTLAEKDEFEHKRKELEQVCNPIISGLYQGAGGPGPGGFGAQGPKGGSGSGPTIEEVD

Compound: C=C1C[C@H](O)[C@H](Br)C(C)(C)[C@@]12CCC(C)=C(Cl)C2 [elatol]
- activity against mTORC1 targets (phosphorylation of S6 and 4EBP1) ([1]; 200 nM rapamycin, 100 nM silvestrol, 1 μM elatol): no activity
- ATF4 expression ([1]; SNU-398, 1 μM elatol): induced expression of the transcription factor ATF4
- type of effect on SNU-398 cells ([2]; 72-hour treatment): highly cytotoxic
- LD50 ([2]; SNU-398, 72-hour treatment): 219 nM
- protein translation measured by OPP labeling ([3]; primary CLL cells stimulated with anti IgM): significantly reduced protein translation
- OPP labeling ([3]; unstimulated primary CLL cells, or non-malignant T-cells): did not significantly inhibit OPP labeling
- IC50 [4]: 16.4 µM
- antitumor activity [5]: antitumor activity
- activity against ATP hydrolysis by p97 [6]: no activity
- tolerability in tumor-bearing mice ([7]; 40 mg/kg i.p. twice per week): well-tolerated
- tumor growth compared to vehicle-treated controls ([7]; 40 mg/kg i.p. twice per week, p=0.0117): significant reduction of tumor growth
- tolerability in tumor-bearing mice ([7]; single dose at 65 mg/kg, OCI-Ly3 engrafted SCID mice): morbidity and weight loss
- activity against ATP hydrolysis by DDX3 [8]: no activity
- effect on eIF4A1 helicase activity [9]: inhibition
- Kd [10]: 1.98 ± 0.31 µM
- IC50 [11]: 85.5 ± 31.8 µM
- cap-dependent versus IRES driven luciferase expression [12]: down-regulated cap-dependent protein translation more strongly than cap-independent IRES driven expression
- IC50 [13]: 2.79 µM
- protein synthesis measured by incorporation of OPP [14]: global decline of protein synthesis
- activity against 97 oncogenic and related kinases [15]: no activity
- activity against ATP hydrolysis by HSP70 [16]: no activity
- time tumor growth was halted from the start of treatment ([17]; 20 mg/kg i.p. daily for 5 days, one cycle): 12 days
- tolerability in tumor-bearing mice ([17]; 20 mg/kg i.p. daily, first five-day cycle): weight loss and overt signs of toxicity
- share of cell lines having IC50 < 1μM [18]: 37%
- effect on proliferation [19]: completely halted proliferation
- activity against ATP hydrolysis by DDX17 [20]: no activity
- concentration at which mRNA reductions become significant [21]: 500 to 1000 nM
- concentration at which protein-expression changes begin [21]: 100 nM
- tolerability, single dose ([22]; 50 mg/kg single i.p. dose): tolerated 50 mg/kg without issue
- tolerability, single dose ([22]; 65 mg/kg single i.p. dose): tolerated 65 mg/kg without issue
- mice dying or moribund requiring sacrifice ([22]; 80 mg/kg single i.p. dose, within five days): 3/5
- mortality, single dose ([22]; 100 mg/kg single i.p. dose, within five days): all five animals in group 2 died
- tolerated dose relative to silvestrol ([22]; CD-1, SCID, mouse, in vivo, 14 days): ~ 100 x
- activity against ATP hydrolysis by DDX39A [23]: no activity
- IC50 [24]: 34.2 ± 12.8 µM
